The values below come from ChEMBL document CHEMBL1145047, “Design, synthesis, and evaluation of substituted phenylpropanoic acid derivatives as human peroxisome proliferator activated receptor activators. Discovery of potent and human peroxisome proliferator activated receptor alpha subtype-selective activators” (J Med Chem, 2003).

The target in assay [1] is T1, Peroxisome proliferator-activated receptor delta (Homo sapiens) (UniProt Q03181).
T1 sequence (whole entry): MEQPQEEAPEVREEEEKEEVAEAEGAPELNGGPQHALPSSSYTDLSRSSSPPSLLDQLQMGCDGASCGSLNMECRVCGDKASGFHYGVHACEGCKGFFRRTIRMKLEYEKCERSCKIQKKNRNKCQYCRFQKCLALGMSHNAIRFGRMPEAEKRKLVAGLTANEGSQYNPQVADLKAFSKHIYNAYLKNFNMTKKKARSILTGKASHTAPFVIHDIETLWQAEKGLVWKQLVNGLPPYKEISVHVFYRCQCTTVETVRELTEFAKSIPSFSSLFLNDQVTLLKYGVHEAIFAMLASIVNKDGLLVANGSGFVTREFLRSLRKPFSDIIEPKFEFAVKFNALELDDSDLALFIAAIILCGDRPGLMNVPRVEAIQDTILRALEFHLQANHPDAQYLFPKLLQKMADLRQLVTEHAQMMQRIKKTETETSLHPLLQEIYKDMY
Put plainly: In vitro effective concentration for agonist activity on human Peroxisome proliferator activated receptor delta-GAL4 chimeric receptor in transfected CHO-K1 cells; inactive. It is filed as functional, cell-based. The procedure, abridged:
(§1)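 GAL4–human PPAR LBD chimera, reporter assay in CHO-K1 cells. Cells seeded at 5 × 10⁴/well in Ham's F12 with 10% FCS for 24 h at 37 °C. Cotransfected for 2 h (lipofectamine) per well with 40 ng GAL4/PPAR LBD, 400 ng pFR-Luc and 5 ng pRL-TK. Compounds applied for 20 h at 37 °C, then luciferase read from cell lysates. EC50 is 50% of maximal reporter activity, from curve fit, n = 3.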

Assay [2] concerns the target T2, Peroxisome proliferator-activated receptor gamma (Homo sapiens) (UniProt P37231).
T2 sequence (whole entry): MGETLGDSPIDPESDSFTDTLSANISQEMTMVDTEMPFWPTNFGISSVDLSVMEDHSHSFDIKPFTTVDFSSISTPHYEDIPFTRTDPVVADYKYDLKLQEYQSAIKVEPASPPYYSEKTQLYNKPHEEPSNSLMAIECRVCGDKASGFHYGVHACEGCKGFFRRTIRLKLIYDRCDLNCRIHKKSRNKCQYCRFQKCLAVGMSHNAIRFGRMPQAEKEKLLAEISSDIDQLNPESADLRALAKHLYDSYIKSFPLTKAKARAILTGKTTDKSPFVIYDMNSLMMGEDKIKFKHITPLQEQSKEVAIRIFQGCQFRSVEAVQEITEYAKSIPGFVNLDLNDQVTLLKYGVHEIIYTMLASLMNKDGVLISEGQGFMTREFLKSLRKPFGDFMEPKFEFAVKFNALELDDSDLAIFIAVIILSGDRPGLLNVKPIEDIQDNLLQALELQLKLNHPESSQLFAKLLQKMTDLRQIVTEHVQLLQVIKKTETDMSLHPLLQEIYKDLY
Put plainly: In vitro effective concentration for agonist activity on human Peroxisome proliferator activated receptor gamma-Gal4 chimeric receptor in transfected CHO-K1 cells at 10 uM. It is filed as functional, cell-based.

In assay [3] the target is T1, Peroxisome proliferator-activated receptor delta (Homo sapiens). Put plainly: (§2) Agonist activity on Gal4 chimeric human Peroxisome proliferator activated receptor delta expressed in CHO-K1 cells. In kind it is functional, cell-based. The procedure, abridged: as §1
The target in assay [4] is T3, Peroxisome proliferator-activated receptor alpha (Homo sapiens) (UniProt Q07869).
T3 sequence (whole entry): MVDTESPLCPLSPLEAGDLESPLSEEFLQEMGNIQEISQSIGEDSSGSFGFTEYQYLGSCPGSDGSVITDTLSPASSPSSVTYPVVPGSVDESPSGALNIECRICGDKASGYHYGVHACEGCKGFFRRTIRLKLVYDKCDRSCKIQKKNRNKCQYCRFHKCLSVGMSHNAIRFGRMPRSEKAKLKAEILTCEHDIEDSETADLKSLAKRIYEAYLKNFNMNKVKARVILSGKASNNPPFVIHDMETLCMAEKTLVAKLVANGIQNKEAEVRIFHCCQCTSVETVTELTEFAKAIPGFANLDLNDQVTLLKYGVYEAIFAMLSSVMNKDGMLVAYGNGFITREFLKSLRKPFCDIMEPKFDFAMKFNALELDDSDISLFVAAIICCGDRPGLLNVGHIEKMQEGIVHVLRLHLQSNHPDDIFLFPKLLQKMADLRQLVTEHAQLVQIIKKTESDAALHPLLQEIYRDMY
Put plainly: Agonist activity on Gal4 chimeric human Peroxisome proliferator activated receptor alpha expressed in CHO-K1 cells. In kind it is functional, cell-based. The procedure, abridged: as §1

Assay [5] concerns the target T4, Peroxisome proliferator-activated receptor alpha (Homo sapiens, UniProt Q07869).
T4 sequence (Q07869 whole entry): T3 sequence (whole entry)
In kind it is functional, cell-based.

The target in assay [6] is T5, Peroxisome proliferator-activated receptor gamma (Homo sapiens, UniProt P37231).
T5 sequence (P37231 whole entry): T2 sequence (whole entry)

Assay [7] has as its target T6, Peroxisome proliferator-activated receptor delta (Homo sapiens, UniProt Q03181).
T6 sequence (Q03181 whole entry): T1 sequence (whole entry)
Described as §2. It is filed as functional, cell-based.

In assay [8] the target is T1, Peroxisome proliferator-activated receptor delta (Homo sapiens). Put plainly: In vitro effective concentration for agonist activity on human Peroxisome proliferator activated receptor delta-GAL4 chimeric receptor in transfected CHO-K1 cells at 10 uM; inactive. In kind it is functional, cell-based.

Active and inactive are the calls of the source. No cut-off for these calls is given here.

Take `CCCCC(Cc1ccc(OC)c(C(=O)NCc2ccc(C(F)(F)F)cc2)c1)C(=O)O` (stereo not given): the IA entry in assay [1] is “inactive”.
In the case of `CCC(Cc1ccc(OC)c(C(=O)NCCc2ccc(C(F)(F)F)cc2)c1)C(=O)O` (stereo not given), the IA result in assay [2] is “inactive”.
For `COc1ccc(CC(C(=O)O)c2ccccc2)cc1C(=O)NCc1ccc(C(F)(F)F)cc1` (stereo not given), the IA entry in assay [2], in assay [3] and in assay [4] was “inactive” in each case.
As to `CCC(Cc1ccc(OC)c(C(=O)NCc2cccc(Oc3ccccc3)c2)c1)C(=O)O` (stereo not given), the IA entry in assay [3] was “inactive”. The EC50 amounted to 0.4 µM in assay [5] and 6.2 µM in assay [6].
As to `CCC(Cc1ccc(OC)c(CC(=O)Nc2ccc(C(F)(F)F)cc2)c1)C(=O)O` (stereo not given), the IA result in assay [2] and in assay [3] was “inactive” throughout.
For the compound `COc1ccc(CC(Sc2ccccc2)C(=O)O)cc1C(=O)NCc1ccc(C(F)(F)F)cc1` (stereo not given), the IA entry in assay [2], in assay [3] and in assay [4] was “inactive” in each case.
Turning to `CCC(Cc1ccc(OC)c(C(=O)NCc2cccc(OC)c2)c1)C(=O)O` (stereo not given), in assay [3], the IA result is “inactive”. Besides, the EC50 in assay [5] is 3.1 µM.
Turning to `COc1ccc(CC(SCc2ccccc2)C(=O)O)cc1C(=O)NCc1ccc(C(F)(F)F)cc1` (stereo not given), the IA result in assay [2], in assay [3] and in assay [4] was “inactive” each time.
In assay [6], `CCC(Cc1ccc(OC)c(CNC(=O)c2ccc(C(F)(F)F)cc2)c1)C(=O)O` (stereo not given) yielded an EC50 of more than 10 µM.
On to `CCC(Cc1ccc(OC)c(C(=O)NCc2ccc(Oc3ccccc3)cc2)c1)C(=O)O` (stereo not given), for which the EC50 in assay [7] came to 3 µM; in assay [5], 0.09 µM; in assay [6], 2.4 µM.
Consider `COc1ccc(CCCC(=O)O)cc1C(=O)NCc1ccc(C(F)(F)F)cc1`, for which the IA result in assay [3] is “inactive”.
As to `CCC(Cc1ccc(OC)c(C(=O)NCc2cccc(C(F)(F)F)c2)c1)C(=O)O` (stereo not given), the IA result in assay [8] and in assay [2] was “inactive” in each case. In assay [5], the response was half-maximal at 1.8 µM (EC50).
In the case of `COc1ccc(CCC(=O)O)cc1C(=O)NCc1ccc(C(F)(F)F)cc1`, the IA entry in assay [2] and in assay [3] was “inactive” each time.
Regarding `COc1ccc(CC(C)(C)C(=O)O)cc1C(=O)NCc1ccc(C(F)(F)F)cc1`, the IA result in assay [2] and in assay [3] was “inactive” in each case.
In the case of `CCC(Cc1ccc(OC)c(NC(=O)Cc2ccc(C(F)(F)F)cc2)c1)C(=O)O` (stereo not given), the IA entry in assay [2] and in assay [3] was “inactive” each time.
On to `CCC(Cc1ccc(OC)c(C(=O)Nc2ccc(C(F)(F)F)cc2)c1)C(=O)O` (stereo not given), for which the IA result in assay [2] and in assay [3] was “inactive” each time.
Turning to `CCC(Cc1ccc(OC)c(C(=O)NCc2ccc(Cl)cc2)c1)C(=O)O` (stereo not given), the IA entry in assay [1] and in assay [2] was “inactive” each time. Further, the EC50 in assay [5] turned out to be 3 µM.
Regarding `CCC(Cc1ccc(OC)c(CNCc2ccc(C(F)(F)F)cc2)c1)C(=O)O` (stereo not given), the IA entry in assay [2] is “inactive”.
For the compound `CCC(Cc1ccc(OC)c(CCCc2ccc(C(F)(F)F)cc2)c1)C(=O)O` (stereo not given), the IA result in assay [2] was “inactive”.
Take `CCC(Cc1ccc(OC)c(C(=O)NCc2ccc(OC)cc2)c1)C(=O)O` (stereo not given): the EC50 was determined as 6.6 µM in assay [7] and 1.2 µM in assay [5]. Besides, the IA entry in assay [2] was “inactive”.
Regarding `CCC(Cc1ccc(OC)c(OCCc2ccc(C(F)(F)F)cc2)c1)C(=O)O` (stereo not given), the IA result in assay [2] was “inactive”.
On to `CCC(Cc1ccc(OC)c(C(=O)N(C)Cc2ccc(C(F)(F)F)cc2)c1)C(=O)O` (stereo not given), for which the IA entry in assay [2], in assay [3] and in assay [4] was “inactive” throughout.
In the case of `CCCC(Cc1ccc(OC)c(C(=O)NCc2ccc(C(F)(F)F)cc2)c1)C(=O)O` (stereo not given), in assay [2], the IA entry is “inactive”.
On to `COc1ccc(CC(C(=O)O)C(C)C)cc1C(=O)NCc1ccc(C(F)(F)F)cc1` (stereo not given), for which the IA entry in assay [2] and in assay [3] was “inactive” in each case.
Regarding `CCC(Cc1ccc(OC)c(C(=O)NCc2ccc(OC(F)(F)F)cc2)c1)C(=O)O` (stereo not given), the EC50 in assay [7] was found to be 0.9 µM; in assay [5], 0.043 µM. In assay [2], the IA entry is “inactive”.
Take `CCC(Cc1ccc(OC)c(C(=O)NCc2ccccc2OC)c1)C(=O)O` (stereo not given): the IA entry in assay [2] and in assay [3] was “inactive” throughout. The compound also yielded an EC50 in assay [5] of 9.4 µM.
With `CCC(Cc1ccc(OC)c(C(=O)NCc2ccc(CCc3ccccc3)cc2)c1)C(=O)O` (stereo not given), the IA result in assay [3] was “inactive”. The EC50 in assay [5] came to 5.6 µM; in assay [6], 5.4 µM.
For `CCC(Cc1ccc(OC)c(C(=O)NCc2ccc(OCc3ccccc3)cc2)c1)C(=O)O` (stereo not given), the IA result in assay [2] and in assay [3] was “inactive” in each case. A half-maximal response in assay [5] (EC50) required 1.5 µM.
For `CCC(Cc1ccc(OC)c(C(=O)NCc2ccc(-c3ccccc3)cc2)c1)C(=O)O` (stereo not given), in assay [3], the IA result is “inactive”. In addition, the EC50 in assay [6] came out at 4 µM.
For `CCC(Cc1ccc(OC)c(C(=O)CCc2ccc(C(F)(F)F)cc2)c1)C(=O)O` (stereo not given), the IA result in assay [8] is “inactive”.
With `CCC(Cc1ccc(OC)c(NC(=O)Nc2ccc(C(F)(F)F)cc2)c1)C(=O)O` (stereo not given), the IA result in assay [2], in assay [3] and in assay [4] was “inactive” throughout.
As for `COc1ccc(C(=O)O)cc1C(=O)NCc1ccc(C(F)(F)F)cc1`, the IA result in assay [2], in assay [3] and in assay [4] was “inactive” throughout.
With `COc1ccc(CC(Oc2ccccc2)C(=O)O)cc1C(=O)NCc1ccc(C(F)(F)F)cc1` (stereo not given), the IA entry in assay [2], in assay [3] and in assay [4] was “inactive” in each case.
Regarding `CCC(Cc1ccc(OC)c(C(=O)NCc2ccc(OCCc3ccccc3)cc2)c1)C(=O)O` (stereo not given), the IA entry in assay [3] is “inactive”. In addition, the figures for the EC50 in assay [5] and in assay [6] were 2.7 µM and 3 µM, respectively.
Turning to `CCC(Cc1ccc(OC)c(C(=O)NCc2ccccc2Oc2ccccc2)c1)C(=O)O` (stereo not given), the IA result in assay [2], in assay [3] and in assay [4] was “inactive” in each case.
In the case of `CCC(Cc1ccc(OC)c(C(=O)NCc2ccccc2)c1)C(=O)O` (stereo not given), the IA result in assay [8] was “inactive”. Also, the EC50 in assay [5] was 2.3 µM; in assay [6] it was 10 µM.
Regarding `CCSC(Cc1ccc(OC)c(C(=O)NCc2ccc(C(F)(F)F)cc2)c1)C(=O)O` (stereo not given), the EC50 in assay [7] was 3 µM; in assay [5], 1.6 µM; in assay [6], 2.8 µM.
As for `COc1ccc(CC(OC)C(=O)O)cc1C(=O)NCc1ccc(C(F)(F)F)cc1` (stereo not given), the IA result in assay [2] and in assay [3] was “inactive” in each case.
Consider `COc1ccc(CC(C)C(=O)O)cc1C(=O)NCc1ccc(C(F)(F)F)cc1` (stereo not given), for which the IA entry in assay [2] was “inactive”.
Take `CCC(CC)(Cc1ccc(OC)c(C(=O)NCc2ccc(C(F)(F)F)cc2)c1)C(=O)O`: the IA result in assay [2] and in assay [3] was “inactive” throughout.
